This passage reports EC50 and inhibition of growth results from ChEMBL document CHEMBL3046529, “Chiral gamma-aryl-1H-1,2,4-triazole derivatives as highly potential antifungal agents: Design, synthesis, structure, and in vitro fungicidal activities” (J Agric Food Chem, 2008).

The EC50 is the midpoint of the concentration-response curve.

Assay [1] concerns Dothiorella gregaria. Briefly: In vitro fungicidal activity against Dothiorella gregaria assessed as mycelial growth inhibition at 26 degC after 48 hr by agar diffusion assay. It is filed as functional, organism-based. (In general: Agar diffusion results depend on both activity and mobility in agar.)
The subject of assay [2] is Colletotrichum gossypii. Briefly: In vitro fungicidal activity against Colletotrichum gossypii assessed as mycelial growth inhibition at 26 degC after 48 hr by agar diffusion assay. It is filed as functional, organism-based.
Assay [3] deals with Colletotrichum gossypii. The assay is described as follows: In vitro fungicidal activity against Colletotrichum gossypii assessed as mycelial growth inhibition at 50 mg/l at 26 degC after 48 hr by agar diffusion assay. It is filed as functional. Conditions: read-out: GI.
Assay [4] concerns Fusarium oxysporum. The assay is described as follows: In vitro fungicidal activity against Fusarium oxysporum assessed as mycelial growth inhibition at 50 mg/l at 26 degC after 48 hr by agar diffusion assay. It is filed as functional. Conditions: read-out: GI.
Assay [5] deals with Fusarium oxysporum. The assay is described as follows: In vitro fungicidal activity against Fusarium oxysporum assessed as mycelial growth inhibition at 100 mg/l at 26 degC after 48 hr by agar diffusion assay. Format: functional. Particulars: read-out: GI. An outline of the steps:
(§1)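 Compound is dissolved in DMF and added aseptically to autoclaved agar that has cooled to about 45-50 °C, giving 100 mg/L in the medium. Solvent never exceeds […]. Plain medium is the blank. A 5 mm mycelial plug, cut from the margin of an actively growing colony, goes in the plate centre. Three replicate plates are sealed and kept at 26 °C in darkness. Colony diameter is read at 48 h. Inhibition % = (control − treated diameter)/control diameter.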

Assay [6] deals with Dothiorella gregaria. Briefly: In vitro fungicidal activity against Dothiorella gregaria assessed as mycelial growth inhibition at 50 mg/l at 26 degC after 48 hr by agar diffusion assay. It is filed as functional. Conditions: read-out: GI.
The subject of assay [7] is Colletotrichum gossypii. Briefly: In vitro fungicidal activity against Colletotrichum gossypii assessed as mycelial growth inhibition at 100 mg/l at 26 degC after 48 hr by agar diffusion assay. It is filed as functional. Particulars: read-out: GI. A digest of the protocol:
as §1

Assay [8] has as its system Dothiorella gregaria. The assay is described as follows: In vitro fungicidal activity against Dothiorella gregaria assessed as mycelial growth inhibition at 100 mg/l at 26 degC after 48 hr by agar diffusion assay. Conditions: read-out: GI. Format: functional. A digest of the protocol:
as §1

For assay [9], the system named is Botrytis cinerea. The assay is described as follows: In vitro fungicidal activity against Botryotinia fuckeliana assessed as mycelial growth inhibition at 26 degC after 48 hr by agar diffusion assay. It is filed as functional, organism-based.
Assay [10] concerns Fusarium graminearum. The assay is described as follows: In vitro fungicidal activity against Fusarium graminearum assessed as mycelial growth inhibition at 50 mg/l at 26 degC after 48 hr by agar diffusion assay. It is filed as functional. Conditions: read-out: GI.
For assay [11], the system named is Botrytis cinerea. Briefly: In vitro fungicidal activity against Botryotinia fuckeliana assessed as mycelial growth inhibition at 50 mg/l at 26 degC after 48 hr by agar diffusion assay. It is filed as functional. Particulars: read-out: GI.
Assay [12] has as its system Fusarium graminearum. The assay is described as follows: In vitro fungicidal activity against Fusarium graminearum assessed as mycelial growth inhibition at 26 degC after 48 hr by agar diffusion assay. It is filed as functional, organism-based.
Assay [13] relates to Rhizoctonia solani. The assay is described as follows: In vitro fungicidal activity against Rhizoctonia solani assessed as mycelial growth inhibition at 26 degC after 48 hr by agar diffusion assay. It is filed as functional, organism-based.
Assay [14] relates to Rhizoctonia solani. Briefly: In vitro fungicidal activity against Rhizoctonia solani assessed as mycelial growth inhibition at 100 mg/l at 26 degC after 48 hr by agar diffusion assay. Format: functional. Conditions: read-out: GI. A digest of the protocol:
as §1

The subject of assay [15] is Botrytis cinerea. The assay is described as follows: In vitro fungicidal activity against Botryotinia fuckeliana assessed as mycelial growth inhibition at 100 mg/l at 26 degC after 48 hr by agar diffusion assay. It is filed as functional. Particulars: read-out: GI. A digest of the protocol: as §1
Assay [16] relates to Fusarium graminearum. The assay is described as follows: In vitro fungicidal activity against Fusarium graminearum assessed as mycelial growth inhibition at 100 mg/l at 26 degC after 48 hr by agar diffusion assay. Format: functional. Conditions: read-out: GI. A digest of the protocol: as §1
For assay [17], the system named is Fusarium oxysporum. The assay is described as follows: In vitro fungicidal activity against Fusarium oxysporum assessed as mycelial growth inhibition at 26 degC after 48 hr by agar diffusion assay. It is filed as functional, organism-based.
Assay [18] concerns Rhizoctonia solani. The assay is described as follows: In vitro fungicidal activity against Rhizoctonia solani assessed as mycelial growth inhibition at 50 mg/l at 26 degC after 48 hr by agar diffusion assay. Format: functional. Particulars: read-out: GI.

For the compound `CC(C)(C)C(=O)C(Oc1ccc(Cl)cc1)n1cncn1` (stereo not drawn) [TRIADIMEFON], the concentration giving a half-maximal response (EC50) with Dothiorella gregaria [1] was 317 µM; with Colletotrichum gossypii [2], 19 µM; with Botrytis cinerea [9] it was 41 µM; in the assay with Fusarium graminearum [12], 163 µM; with Rhizoctonia solani [13], 14 µM; with Fusarium oxysporum [17], 40 µM. In addition, the inhibition of growth at 50 µg/mL in the assay with Colletotrichum gossypii [3] came to 97%; in the assay on Fusarium oxysporum [4], 91%; in the assay with Dothiorella gregaria [6] it was 14%; in the assay with Fusarium graminearum [10] it was 59%; in the assay with Botrytis cinerea [11], 78%; with Rhizoctonia solani [18], 91%. The inhibition of growth at 100 µg/mL is 97% with Fusarium oxysporum [5]; 100% with Colletotrichum gossypii [7]; 71% in the assay on Dothiorella gregaria [8]; 100% in the assay with Rhizoctonia solani [14]; 96% in the assay on Botrytis cinerea [15]; 76% in the assay with Fusarium graminearum [16].
